From PMC7919060 (ACS chemical neuroscience, 2020)
Counter-ions that a name gives are not always drawn. Like-named read-outs stand apart in the source and are kept apart here.

What was measured:
MDR1-MDCK cell monolayer = test: Permeability and efflux in MDR1-MDCK cell monolayer; format: in vitro ADME
[1] = Mouse pharmacokinetics, single IP dose 10 mg/kg; format: in vivo, CD-1 mice
brain GlcCer [2] = settings: normal mice, 60 mg/kg; cited from earlier work
[3] = Stability to mouse liver microsomes; format: in vitro ADME; settings: CD-1, mouse, pH 7.4
How it was run: (§1)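 Test compound at 1 μM with 0.5 mg/mL liver microsomes (CD-1 mouse or human), 1.7 mM β-NADPH, 0.1 M phosphate pH 7.4, 3.3 mM MgCl₂, 37 °C, final DMSO <0.1%. Aliquots at 0–60 min (seven points) were quenched in cold acetonitrile with internal standard. Parent remaining was measured by LC-MS/MS. Half-life was taken from ln(remaining) versus time.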

[4] = Stability to human liver microsomes; format: in vitro ADME; settings: pH 7.4
How it was run: as §1

P-glycoprotein (MDR1) = test: Permeability and efflux in MDR1-MDCK cell monolayer; format: in vitro ADME; settings: dog, MDCK-MDR1
[5] = format: in vivo, D409V/D409V mice of C57BL/6 background; settings: both, C57BL/6 (Gba D409V/D409V), mouse, ip, 10 mg/kg
How it was run: (§2)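 Gba D409V/D409V mice (C57BL/6 background) received CBE 25 mg/kg IP daily for 14 days from postpartum day 15. Test compound (10 mg/kg qd IP, citrate-saline) or buffer alone was coadministered; 8–11 mixed-gender mice per group. Sacrifice was 2 h after final dose. Brain GlcCer and GlcSph were separated from galactosyl analogues and quantified by LC-MS/MS. Values were normalised to tissue weight (pmol/mg) relative to vehicle controls; Student's t test.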

brain GlcCer and GlcSph = format: in vivo, D409V/D409V mice of C57BL/6 background; settings: CBE mice
How it was run: as §2

brain GlcCer [6] = test: In vivo reduction of brain glucosylceramide in normal mice; settings: normal C57BL/6 mice, IP
How it was run: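 Female or male C57BL/6 mice, 6–8 weeks old, on regular chow, given test compound or vehicle IP daily for 3 days. Injection volume was 1% of body weight. Two dose-response runs were done: 30, 10, 1 mg/kg and 1.0–0.03 mg/kg. Whole brain was homogenised in sucrose buffer, then chloroform/methanol extracted and subjected to alkaline methanolysis. Extract was normalised to 2 μmol phospholipid phosphate. GlcCer was quantified by HPTLC against standards.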

[7] = mouse, IP, 10 mg/kg, single dose

| Structure (SMILES) | brain AUC [1, 7] | half-life at 1 μM [3] | half-life at 1 μM [4] | Papp A→B (P-glycoprotein (MDR1)) | Papp B→A (P-glycoprotein (MDR1)) | concentration at 2 h ([5]; brain) | concentration at 2 h ([5]; spleen) | reduction in brain GlcCer (brain GlcCer and GlcSph; IP 10 mg/kg qd for 14 days) | reduction in brain GlcSph (brain GlcCer and GlcSph; IP 10 mg/kg qd for 14 days) | other results |
| --- | --- | --- | --- | --- | --- | --- | --- | --- | --- | --- |
| O=C(CC1Cc2ccccc2C1)N[C@H](CN1CCCC1)[C@H](O)c1ccc2c(c1)OCCO2 [Compound 2] | 36 ng·h/g | – | – | – | – | – | – | – | – | efflux ratio (MDR1-MDCK cell monolayer; MDR1-MDCK cell monolayer): 298; Papp A-B (MDR1-MDCK cell monolayer; MDR1-MDCK cell permeability): 0.14 ×10⁻⁶ cm/s; Papp B-A (MDR1-MDCK cell monolayer; MDR1-MDCK cell permeability): 40.8 ×10⁻⁶ cm/s; cumulative B/P ratio (brain AUC/plasma AUC) [1, 7]: 0.11; plasma AUC [1, 7]: 317 ng·h/mL; reduction in brain GlcCer (brain GlcCer [2]): 17% |
| CC(C)(NC(=O)O[C@@H]1CN2CCC1CC2)c1csc(-c2ccc(F)cc2)n1 [Compound 3, reference compound] | 6188 ng·h/g | > 60 min | > 60 min | 0.58 ×10⁻⁶ cm/s | 49 ×10⁻⁶ cm/s | 493 ng/g | 4570 ng/g | 26% | 35% | AUC ([1]; female, CD-1, mouse, plasma, ip, 10 mg/kg): 7160 ng·h/mL |
| O=C(CC1Cc2ccccc2C1)N[C@H](CN1CCCC1)[C@H](O)c1ccc(OC(F)(F)F)cc1 [Compound 17, 2-(2,3-Dihydro-1H-inden-2-yl)-N-((1R,2R)-1-hydroxy-3-(pyrrolidin-1-yl)-1-(4-(trifluoromethoxy)phenyl)propan-2-yl)acetamide] | 1046 ng·h/g | 37 min | – | 0.95 ×10⁻⁶ cm/s | 56.6 ×10⁻⁶ cm/s | 134 ng/g | 4880 ng/g | 19% | 39% | increase in overall brain exposure vs 2 ([1]; mouse, IP, 10 mg/kg, brain AUC relative to 2): ~30 fold; total brain exposure (AUC) as percentage of that of Genz-682452 ([1]; mouse, single 10 mg/kg IP dose): about 20%; reduction in brain GlcCer (brain GlcCer [6]; 1 mg/kg for 3 days): about 34%; reduction in brain GlcCer (printed as negative change) (brain GlcCer [6]; 30 mg/kg for 3 days): −41%; effect on brain levels of galactosylceramide and galactosylsphingosine (brain GlcCer and GlcSph; selectivity vs galactosylceramide synthase, data not shown): lack of effect |
| CCCCCCCC(=O)N[C@H](CN1CCCC1)[C@H](O)c1ccc2c(c1)OCCO2 [eliglustat, eliglustat tartrate, reference compound] | – | – | 12.5 min | – | – | – | – | – | – | activity on brain glycosphingolipids in CBE mouse assay (brain GlcCer and GlcSph; IP 10 mg/kg qd for 14 days): inactive |
